From PMC7363052 (Journal of hepatology, 2020)

Tests used:
integrin αvβ3 [1] = target: T1, integrin αvβ3 (Mus musculus, UniProt O54890+P43406); format: binding; conditions: frozen fibrotic liver sections, severe CCl4 and BDL models, immunofluorescence
T1 sequence (P43406 31-885 limits assumed): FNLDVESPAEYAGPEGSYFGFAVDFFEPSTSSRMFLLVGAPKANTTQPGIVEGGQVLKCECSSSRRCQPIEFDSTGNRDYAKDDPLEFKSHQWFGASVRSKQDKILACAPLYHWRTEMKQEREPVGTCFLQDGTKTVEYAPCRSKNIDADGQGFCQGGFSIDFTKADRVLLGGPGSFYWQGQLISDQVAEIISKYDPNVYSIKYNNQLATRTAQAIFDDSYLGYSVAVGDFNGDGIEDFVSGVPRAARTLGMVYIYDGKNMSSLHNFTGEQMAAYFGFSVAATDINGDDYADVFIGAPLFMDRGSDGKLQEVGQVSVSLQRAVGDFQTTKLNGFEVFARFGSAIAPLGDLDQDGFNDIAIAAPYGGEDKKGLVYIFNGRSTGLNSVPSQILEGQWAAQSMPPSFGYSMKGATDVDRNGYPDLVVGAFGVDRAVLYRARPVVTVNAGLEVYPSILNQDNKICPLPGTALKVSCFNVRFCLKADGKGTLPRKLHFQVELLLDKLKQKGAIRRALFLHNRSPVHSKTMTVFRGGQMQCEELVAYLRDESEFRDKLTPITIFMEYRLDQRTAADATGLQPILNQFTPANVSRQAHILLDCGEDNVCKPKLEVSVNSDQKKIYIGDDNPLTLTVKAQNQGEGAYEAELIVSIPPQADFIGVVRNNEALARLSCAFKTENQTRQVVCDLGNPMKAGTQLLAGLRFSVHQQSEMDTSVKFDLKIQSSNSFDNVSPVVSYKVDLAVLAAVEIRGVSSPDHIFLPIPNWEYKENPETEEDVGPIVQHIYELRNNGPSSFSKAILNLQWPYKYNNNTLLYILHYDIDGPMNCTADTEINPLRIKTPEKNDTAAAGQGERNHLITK
T1 sequence (P43406 887-1044 partner limits assumed): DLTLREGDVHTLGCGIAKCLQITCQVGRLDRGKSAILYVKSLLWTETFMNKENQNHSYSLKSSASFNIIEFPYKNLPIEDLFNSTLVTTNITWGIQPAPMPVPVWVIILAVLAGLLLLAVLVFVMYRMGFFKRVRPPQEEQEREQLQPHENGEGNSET
T1 sequence (O54890 26-787): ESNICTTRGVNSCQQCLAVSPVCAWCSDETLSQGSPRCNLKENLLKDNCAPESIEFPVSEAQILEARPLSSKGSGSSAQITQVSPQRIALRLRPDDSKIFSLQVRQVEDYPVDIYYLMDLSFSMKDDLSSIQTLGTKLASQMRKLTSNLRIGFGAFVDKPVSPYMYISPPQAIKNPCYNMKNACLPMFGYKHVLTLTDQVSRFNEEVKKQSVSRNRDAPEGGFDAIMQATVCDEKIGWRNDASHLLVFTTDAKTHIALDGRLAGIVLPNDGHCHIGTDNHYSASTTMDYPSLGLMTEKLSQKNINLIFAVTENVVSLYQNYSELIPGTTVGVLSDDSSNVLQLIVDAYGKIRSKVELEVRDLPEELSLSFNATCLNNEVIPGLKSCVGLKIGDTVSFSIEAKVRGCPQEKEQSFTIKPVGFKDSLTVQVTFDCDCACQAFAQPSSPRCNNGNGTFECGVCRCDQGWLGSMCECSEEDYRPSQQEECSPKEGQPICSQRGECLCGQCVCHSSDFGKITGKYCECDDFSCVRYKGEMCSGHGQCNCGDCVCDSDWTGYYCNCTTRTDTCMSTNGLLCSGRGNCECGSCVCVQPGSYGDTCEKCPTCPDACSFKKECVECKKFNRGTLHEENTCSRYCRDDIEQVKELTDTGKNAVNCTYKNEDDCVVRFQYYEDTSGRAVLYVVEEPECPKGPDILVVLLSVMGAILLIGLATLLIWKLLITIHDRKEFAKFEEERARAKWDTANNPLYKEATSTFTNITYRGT
How it was run: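 Liver fibrosis was induced in 10-week-old male CD1 mice with CCl4, 0.2 mL/kg as 1:5 CCl4:olive oil, i.p. twice weekly for up to 12 weeks. Other mice had the common bile duct transected via midline laparotomy and were killed after 3 weeks. Frozen liver sections were co-stained with a FITC-labelled dimeric RGD peptide probe and α-SMA and CD68 antibodies to assess co-localization.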

integrin αvβ3 [2] = target: integrin αvβ3 (Homo sapiens, UniProt P05106+P06756); format: binding; conditions: advanced fibrosis human liver frozen sections, immunofluorescence
integrin αvβ3 (Homo sapiens, UniProt P05106+P06756), sequence (P06756 31-889 limits assumed): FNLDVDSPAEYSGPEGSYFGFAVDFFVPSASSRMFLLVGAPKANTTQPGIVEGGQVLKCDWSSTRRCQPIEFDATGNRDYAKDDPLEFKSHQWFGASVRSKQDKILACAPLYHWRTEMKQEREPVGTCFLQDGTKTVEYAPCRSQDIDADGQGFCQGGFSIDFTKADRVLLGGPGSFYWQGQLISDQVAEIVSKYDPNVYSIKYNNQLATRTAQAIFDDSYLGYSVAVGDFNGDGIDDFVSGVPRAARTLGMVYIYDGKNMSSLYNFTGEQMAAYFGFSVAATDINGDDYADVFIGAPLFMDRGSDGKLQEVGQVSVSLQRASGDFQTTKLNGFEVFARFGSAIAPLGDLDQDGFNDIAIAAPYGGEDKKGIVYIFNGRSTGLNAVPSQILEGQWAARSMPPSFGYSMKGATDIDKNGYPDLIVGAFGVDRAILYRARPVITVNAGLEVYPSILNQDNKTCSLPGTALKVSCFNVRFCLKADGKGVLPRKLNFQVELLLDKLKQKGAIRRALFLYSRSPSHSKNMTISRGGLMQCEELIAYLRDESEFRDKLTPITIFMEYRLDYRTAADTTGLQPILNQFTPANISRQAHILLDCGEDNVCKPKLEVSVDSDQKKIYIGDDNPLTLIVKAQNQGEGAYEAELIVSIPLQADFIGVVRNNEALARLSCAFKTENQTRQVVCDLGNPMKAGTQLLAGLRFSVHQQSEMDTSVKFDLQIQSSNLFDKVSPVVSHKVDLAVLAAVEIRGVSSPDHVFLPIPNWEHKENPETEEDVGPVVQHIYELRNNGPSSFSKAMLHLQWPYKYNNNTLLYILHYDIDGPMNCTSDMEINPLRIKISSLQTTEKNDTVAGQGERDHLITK
integrin αvβ3 (Homo sapiens, UniProt P05106+P06756), sequence (P06756 891-1048 partner limits assumed): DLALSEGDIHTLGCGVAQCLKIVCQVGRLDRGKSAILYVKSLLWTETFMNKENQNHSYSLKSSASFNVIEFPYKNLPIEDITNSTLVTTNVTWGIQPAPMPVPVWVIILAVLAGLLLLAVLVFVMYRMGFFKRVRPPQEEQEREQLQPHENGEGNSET
integrin αvβ3 (Homo sapiens, UniProt P05106+P06756), sequence (P05106 27-788): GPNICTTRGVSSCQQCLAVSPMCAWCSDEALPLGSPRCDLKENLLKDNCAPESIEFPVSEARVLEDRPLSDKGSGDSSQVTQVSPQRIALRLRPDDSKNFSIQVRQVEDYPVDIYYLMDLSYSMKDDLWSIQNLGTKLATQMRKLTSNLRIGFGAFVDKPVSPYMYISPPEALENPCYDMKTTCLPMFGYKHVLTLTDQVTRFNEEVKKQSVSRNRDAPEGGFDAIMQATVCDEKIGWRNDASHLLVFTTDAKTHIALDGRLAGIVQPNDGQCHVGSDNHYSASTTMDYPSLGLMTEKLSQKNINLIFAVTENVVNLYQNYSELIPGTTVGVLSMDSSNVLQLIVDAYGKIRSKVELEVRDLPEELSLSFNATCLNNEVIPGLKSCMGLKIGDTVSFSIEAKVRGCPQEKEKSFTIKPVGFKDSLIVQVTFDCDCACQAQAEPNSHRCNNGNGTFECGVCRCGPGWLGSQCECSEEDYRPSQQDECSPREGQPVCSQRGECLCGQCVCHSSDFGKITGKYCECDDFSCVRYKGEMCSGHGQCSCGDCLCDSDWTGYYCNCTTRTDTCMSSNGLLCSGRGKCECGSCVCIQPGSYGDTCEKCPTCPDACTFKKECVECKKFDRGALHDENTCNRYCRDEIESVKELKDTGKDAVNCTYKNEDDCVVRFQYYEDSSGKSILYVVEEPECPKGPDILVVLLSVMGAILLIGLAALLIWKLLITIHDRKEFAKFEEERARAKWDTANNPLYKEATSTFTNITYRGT
How it was run: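 Snap-frozen liver sections came from patients with staged fibrosis (F1–F3, n=3 each) and from normal livers. Advanced-fibrosis sections were stained with a FITC-labelled PEG4-linked dimeric cyclic RGD peptide probe (green), plus CD68 or α-SMA (red). Co-localization was read by fluorescence microscopy at original magnification 100X.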

[3] = Serum ALT and AST in CCl4-treated mice; format: in vivo, mouse; conditions: CCl4 0.2 mL/kg i.p. twice per week, 6 weeks (mild), mean ± SEM
TGF-β1 = assay: Hepatic TGF-β1 mRNA by RT-PCR in CCl4-treated mice; format: in vivo, mouse; conditions: compared to control
How it was run: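 Male CD1 mice, 10 weeks old, given CCl4 at 0.2 mL/kg (1:5 in olive oil) i.p. twice weekly; controls received olive oil only. Hepatic TGF-β1 mRNA was measured by RT-PCR and expressed as relative mRNA level by the ΔΔCT method. Values are mean ± SEM, n = 3–6, compared by one-way ANOVA with Tukey's post hoc test.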

Molecule | co-localization with CD68 (integrin αvβ3 [1]) | co-localization with α-SMA (integrin αvβ3 [1]) | co-localization with CD68 (integrin αvβ3 [2]) | co-localization with α-SMA (integrin αvβ3 [2]) | serum ALT ([3]; sham 20.66±1.383) | serum AST ([3]; sham 76.24±6.128) | hepatic TGF-β1 mRNA level increase (TGF-β1; 6 weeks of CCl4 treatment) [fold] | hepatic TGF-β1 mRNA level increase (TGF-β1; 12 weeks of CCl4 treatment) [fold]
FITC-E(PEG4-RGDfK)2 [FITC-RGD2] | little co-localization | high co-localization | low co-localization | high co-localization |  |  |  | 
ClC(Cl)(Cl)Cl [CCl4, carbon-tetrachloride] |  |  |  |  | 96.22±18.5 | 125.7±9.82 | 2 | 8
